Shown are actives, neighbours in structure and some others; about 2.9% of the full set was active somewhere.
PGC1a acetyl inh – lowers PGC1a acetylation signal in U2OS cells. AlphaScreen anti-acetyl-lysine; with virally co-expressed GCN5 acetyltransferase. inhibition, % at 15.6 µM. 350,000 tested, 0.17% active;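 active = every replicate shows inhibition of at least 40%; inconclusive = mean inhibition at least 40% but some replicate below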;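 note: 0% = neutral control wells and 100% = positive control wells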
S100A4 MyoIIA – blocks human S100A4 binding to myosin IIA peptide. P26447. S100A4/TAMRA-MyoIIA peptide fluorescence polarization. inhibition, % at 10.7 µM. 360,000 tested, 0.14% active. AID 652163;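 active = mean inhibition of at least 70% across replicates, with every replicate also reaching that level; inconclusive = mean inhibition reaches 70% but some replicates fall short; inactive = mean inhibition below 70%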
Target sequence (P26447 whole entry, looked up): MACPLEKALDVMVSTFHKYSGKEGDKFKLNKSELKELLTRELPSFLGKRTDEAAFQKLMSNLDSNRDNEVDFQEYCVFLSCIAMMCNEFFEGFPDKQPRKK
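Material: S100A4 monomer protein / Buffer or medium: 50 mM HEPES pH 7.2, 10 mM CaCl2, 100 mM KCl / Times: 5 min incubation before reading / Benchmarks: neutral control DMSO, positive control TFP / Reagent: labelled myosin peptide probe, 5 nM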
DENV2 CPE rescue – inhibitors of DENV2 cytopathic effect. DENV2-infected cells, cytopathic effect rescue, plate reader. CPE inhibition, % at 9.99 µM. 350,000 tested, 1.7% active. AID 651640; in the data active = CPE inhibition above about 20%, passing the limit was not always enough; inconclusive = no clear call, values can overlap the other calls; tested in BHK-21 cells;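 note: 0% = median of neutral control wells and 100% = median of positive control wells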
C2C12 statin – protects C2C12 myotubes from simvastatin toxicity; AID 602340; rescue of ATP level, % at 7.49 µM; ATP luminescence, 48 h; scaled: DMSO 0, geranylgeraniol control 100; 330,000 tested, 0.78% active;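 active = mean ATP rescue above about 67%, or every replicate alone reaching that limit, limit read from the data, passing the limit was not always enough; inconclusive = no clear call, values can overlap the other calls; inactive = mean under the limit and some replicate under it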;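 note: myotubes were challenged with 10 µM simvastatin during compound exposure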
SIRT5 block – blocks human SIRT5 desuccinylation of peptide. Q9NXA8. Purified SirT5, succinyl-peptide AMC, trypsin-coupled fluorescence. inhibition, % at 15 µM. 330,000 tested, 1.1% active. AID 652115; in the data active = inhibition above about 15%; inconclusive = no clear call, values can overlap the other calls
Target sequence (Q9NXA8 whole entry, looked up): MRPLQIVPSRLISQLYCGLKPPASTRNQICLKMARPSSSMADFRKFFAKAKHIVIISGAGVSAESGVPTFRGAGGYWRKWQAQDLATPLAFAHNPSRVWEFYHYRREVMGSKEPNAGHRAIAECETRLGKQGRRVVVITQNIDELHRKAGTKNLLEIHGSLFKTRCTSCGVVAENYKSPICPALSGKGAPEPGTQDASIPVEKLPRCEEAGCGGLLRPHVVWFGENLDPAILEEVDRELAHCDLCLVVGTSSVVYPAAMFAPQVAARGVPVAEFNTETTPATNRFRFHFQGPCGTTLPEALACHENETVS
* hit, by the source's call; ? = inconclusive; / = not tested or not shown.

SMILES | PGC1a acetyl inh | S100A4 MyoIIA | DENV2 CPE rescue | C2C12 statin | SIRT5 block
CO[C@H](CN(C)S(=O)(=O)c1cn(C)cn1)[C@@H](C)CN(C(=O)Nc1ccc(C(F)(F)F)cc1)[C@H](C)CO | 0.2 | 7.5 | 5.8 | -20.4 | 4.5
CCCNC(=O)c1c(N)n(-c2cccc(OC)c2)c2nc3ccccc3nc12 | -10.2 | 1.6 | / | 105.9* | -6.5
COc1ccc(S(=O)(=O)N(C)C[C@@H]2Oc3ccc(NC(=O)CCCCCC(=O)Nc4ccccc4N)cc3C(=O)N([C@H](C)CO)C[C@@H]2C)cc1 | -8.7 | -29.3 | 7.7 | / | -3.0
COc1ccccc1S(=O)(=O)N1CC[C@@H]2[C@H]1c1cc(-c3ccc(C#N)cc3)ccc1N(C)[C@H]2CO | 3.9 | / | 0.8 | -28.4 | /
O=C(CC[C@H]1O[C@@H](n2ccc(=O)[nH]c2=O)[C@H](O)[C@@H]1O)N[C@H](Cc1ccccc1)C(=O)NC1CCCCC1 | -0.9 | -6.2 | -3.9 | 7.2 | -2.0
COCCNC(=O)C[C@H]1CC[C@H]2[C@@H](COC[C@@H](O)CN2Cc2ccc(Cl)c(Cl)c2)O1 | 2.6 | 0.6 | 1.3 | -14.6 | -3.9
COc1ccccc1CNC(=O)C[C@H]1CC[C@@H]2[C@H](COC[C@H](O)CN2C(=O)Nc2ccc(C(F)(F)F)cc2)O1 | -8.5 | 5.9 | ? | -43.0 | -0.6
COc1ccc(CNC(=O)Nc2ccc3c(c2)c(=O)n(C)n3Cc2cc(C)cc(C)c2)cc1 | 2.2 | -0.8 | 32.2* | 5.4 | /
C[C@H](CO)N1C[C@H](C)[C@@H](CN(C)Cc2ccc3c(c2)OCO3)Oc2ccc(NS(=O)(=O)c3ccc(Cl)cc3)cc2CC1=O | -16.3 | 12.9 | 6.0 | 62.8 | 17.9*
O=S(=O)(c1ccc(F)cc1)N1CC[C@@H]2[C@@H](CO)Nc3ccc(-c4ccc(F)cc4)cc3[C@@H]21 | 11.1 | / | 51.1* | 3.1 | /
C[C@@H]1CN([C@@H](C)CO)C(=O)Cc2cc(NS(=O)(=O)c3ccc(Cl)cc3)ccc2O[C@@H]1CN(C)Cc1ccc2c(c1)OCO2 | -9.6 | -1.5 | -8.7 | 40.9 | 11.4
C[C@H](CO)N1C[C@H](C)[C@@H](CN(C)S(=O)(=O)c2ccccc2)Oc2ccc(NC(=O)Nc3ccc4c(c3)OCO4)cc2CC1=O | -8.9 | 1.1 | -2.6 | 9.0 | 3.8
C/C=C/c1ccc(OCCCNC(C)CC)c(OC)c1 (centres undefined) | -3.9 | / | / | 98.6* | /
O=C(CC1CC1)N[C@@H]1CC[C@@H](CCNS(=O)(=O)c2ccc(Cl)cc2)O[C@@H]1CO | 55.8* | 1.7 | ? | 5.5 | 4.7
CCn1c(C)cc(/C=C2/SC(=O)N(C(C)C(=O)OC)C2=O)c1C (centres undefined) | -7.8 | 3.7 | -1.4 | 1.4 | -1.0
Cc1ccc(C2CC(c3cccs3)=NN2C(=O)c2ccc(Br)o2)cc1 (centres undefined) | 11.9 | / | / | 93.0* | /
Cc1ccc(S(=O)(=O)Nc2ccc3c(c2)C(=O)N([C@@H](C)CO)C[C@H](C)[C@H](CN(C)C(=O)c2ccccc2)OCCCC[C@@H](C)O3)cc1 | 1.2 | -21.8 | -6.2 | / | 0.7
C[C@@H]1CCCCO[C@@H](CN(C)C)[C@@H](C)CN([C@@H](C)CO)C(=O)c2cc(NS(=O)(=O)c3ccc(Cl)cc3)ccc2O1 | 6.7 | 2.8 | -9.0 | -23.9 | 0.8
O=C(Nc1ccc(S(=O)(=O)Nc2nccs2)cc1)c1cccc(F)c1 | / | 2.3 | 5.1 | 29.2 | 31.7*
COCC(=O)N(C)C[C@H]1Oc2ncc(-c3ccc(F)cc3)cc2C(=O)N([C@H](C)CO)C[C@@H]1C | 12.3 | -6.8 | 10.8 | 9.8 | 1.8
Cc1noc(C)c1NC(=O)Nc1ccc2c(c1)C(=O)N([C@@H](C)CO)C[C@H](C)[C@H](CN(C)S(=O)(=O)c1cccs1)O2 | 1.2 | 0.7 | 4.7 | 8.9 | -3.7
COc1cccc(OC)c1C(=O)N1CCN(S(=O)(=O)c2ccc(C)cc2)CC1 | -5.4 | / | / | 126.1* | /
O=C(c1ccccc1)N1CCN(C(=O)c2ccccc2)CC1 | 10.2 | -16.5 | / | 3.0 | /
O=C(C[C@H]1C=C[C@H](NC(=O)CCN2CCCCC2)[C@H](CO)O1)Nc1nccs1 | 1.3 | 130.8* | 6.9 | 12.8 | 2.3
Cc1ccccc1S(=O)(=O)N1CC[C@@H]2[C@@H](CO)Nc3ccc(-c4ccccc4F)cc3[C@@H]21 | -9.7 | 3.6 | 42.0* | -26.8 | 0.9
SMILES | PGC1a acetyl inh | S100A4 MyoIIA | DENV2 CPE rescue | C2C12 statin | SIRT5 block
C=CCn1c(=O)c(C(=O)Nc2cccnc2)c(O)c2ccccc21 | -8.8 | / | / | 96.2* | /
COc1ccc(CN(C)C[C@H]2OCCCC[C@H](C)Oc3ccc(N(C)C)cc3C(=O)N([C@H](C)CO)C[C@H]2C)cc1 | -16.3 | -20.8 | 3.5 | -15.1 | 21.9*
Cc1ccc([C@H]2N[C@]3(CCCN(Cc4ccco4)C3=O)[C@H]3C(=O)N(C)C(=O)[C@@H]23)cc1 | -10.7 | -6.6 | 59.5* | -1.6 | -1.1
COc1ccccc1N(Cc1ccccc1)S(=O)(=O)c1cccc(C(=O)O)c1 | / | 0.8 | 0.1 | / | 7.2
COc1ccc(S(=O)(=O)N2CC[C@@H]3[C@@H](CO)Nc4ccc(-c5ccc(C#N)cc5)cc4[C@@H]32)cc1 | 12.4 | -4.1 | 7.2 | -73.0 | 1.3
C[C@H](CO)N1C[C@H](C)[C@H](CN(C)Cc2ccc(C(=O)Nc3ccccc3N)cc2)Oc2ccc(NC(=O)Cn3cnnn3)cc2CC1=O | 8.7 | -0.2 | 55.0* | / | /
C[C@H](CO)N1C[C@H](C)[C@H](CN(C)C)Oc2cc(-c3cccc(C#N)c3)ccc2S1(=O)=O | 2.3 | 14.9 | 2.3 | -5.8 | -4.6
CCOC(=O)/C=C/c1cccc(C)c1O | / | -29.0 | -2.0 | / | -0.2
C[C@H]1CN([C@@H](C)CO)C(=O)c2cccc(NC(=O)c3ccncc3)c2O[C@H]1CN(C)Cc1ccc(C(=O)Nc2ccccc2N)cc1 | 4.5 | 6.2 | 43.8* | / | /
Cc1ccc(Cl)cc1N1CCN(C(=O)c2ccc(CN3CCOCC3)cc2)CC1 | -5.5 | 3.0 | -2.3 | 0.2 | 0.2
C[C@H](CO)N1C[C@H](C)[C@H](CN(C)C(=O)C2CCC2)Oc2ncc(C#CC3(O)CCCC3)cc2C1=O | 0.9 | 7.0 | -5.2 | -18.6 | 1.8
COC(=O)C1=C(C)N(Cc2ccc(Br)cc2)C(=S)NC1c1cccc(Br)c1 (centres undefined) | / | -0.3 | 42.0* | / | -0.7
COc1ccc(NC(=O)CN(C)C(=O)CC2CCCC2)cc1 | / | 0.2 | 20.2* | 12.0 | -4.3
O=C1CCCC(c2ccccc2)N1 (centres undefined) | / | 4.0 | 60.2* | / | /
Cc1ccc(OCc2nc(-c3ccccn3)no2)cc1 | 9.5 | -5.9 | 6.5 | -8.1 | 16.4*
O=C(NC(=S)NCCN1CCOCC1)c1ccccc1Cl | -14.3 | / | / | 19.9 | /
c1ccc(-c2ccc3[nH]ccc3c2)cc1 | -7.0 | -0.9 | 87.5* | 2.2 | -0.3
Cc1ccc(S(=O)(=O)N2CC[C@@H]3[C@H]2c2cc(-c4ccc(C#N)cc4)ccc2N[C@@H]3CO)cc1 | -0.6 | / | 24.3* | -14.3 | /
